Laboratory results taken from ChEMBL document CHEMBL3286101, “Probing of primed and unprimed sites of calpains: Design, synthesis and evaluation of epoxysuccinyl-peptide derivatives as selective inhibitors” (Eur J Med Chem, 2014).
Peptide text beside a SMILES is read from it. * marks the point of attachment. X4 = CC(C)C[C@H](NC(=O)[C@@H]1O[C@H]1C(=O)*)C(=O)N[C@@H](Cc1c[nH]c2ccccc12)C(=O)N[C@H](C(N)=O)[C@@H](C)O; X5 = CC(C)C[C@H](NC(=O)[C@H]1O[C@@H]1C(=O)*)C(=O)N[C@@H](Cc1c[nH]c2ccccc12)C(=O)N[C@H](C(N)=O)[C@@H](C)O; X3 = C[C@@H](O)[C@H](NC(=O)[C@@H]1CCCN1C(=O)[C@@H](NC(=O)[C@H]1O[C@@H]1C(=O)*)[C@@H](C)O)C(N)=O; X9 = C[C@@H](O)[C@H](NC(=O)[C@@H]1CCCN1C(=O)[C@@H](NC(=O)[C@@H]1O[C@H]1C(=O)*)[C@@H](C)O)C(N)=O; X10 = CC(C)C[C@H](NC(=O)[C@@H]1O[C@H]1C(=O)*)C(=O)N[C@@H](CO)C(=O)N[C@H](C(N)=O)[C@@H](C)O; X1 = CC(C)C[C@H](NC(=O)[C@H]1O[C@@H]1C(=O)*)C(=O)N1CCC[C@H]1C(=O)N[C@H](C(N)=O)[C@@H](C)O; X2 = CC(C)C[C@H](NC(=O)[C@@H]1O[C@H]1C(=O)*)C(=O)N1CCC[C@H]1C(=O)N[C@H](C(N)=O)[C@@H](C)O; X6 = CC(C)C[C@H](NC(=O)[C@H]1O[C@@H]1C(=O)*)C(=O)N[C@@H](CO)C(=O)N[C@H](C(N)=O)[C@@H](C)O; X7 = CC(C)[C@H](NC(=O)[C@@H]1O[C@H]1C(=O)*)C(=O)N1CCC[C@H]1C(=O)N[C@H](C(N)=O)[C@@H](C)O; X8 = CC(C)[C@H](NC(=O)[C@H]1O[C@@H]1C(=O)*)C(=O)N1CCC[C@H]1C(=O)N[C@H](C(N)=O)[C@@H](C)O

Tests used:
[1] = Retention time of the compound by RP-HPLC analysis; type: physicochemical
How it was run: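 Analytical RP-HPLC on a C18 column (150 × 4.6 mm, 5 μm, 100 Å). Eluent A is 0.1% TFA in water and eluent B is 0.1% TFA in acetonitrile–water 80:20. Gradient runs 0% B for 2 min, then to 90% B at 22 min, at 1 mL/min and ambient temperature. Detection at 220 nm.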

[2] = Inhibition of rat calpain-2 large subnit/truncated small subunit expressed in Escherichia coli using Suc-LY-AMC as substrate by fluorescence assay
How it was run: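 Rat calpain 2 is made from its 80-kDa large subunit and 21-kDa truncated small subunit, expressed in E. coli, purified on HisTrap and dialyzed into calpain buffer (10 mM HEPES, 150 mM NaCl, 1 mM EDTA, pH 7.5). The reaction starts when 0.2 μM enzyme is added to 100 µM Suc-LY-AMC, 3 mM Ca2+ and inhibitor at various concentrations. Fluorescence is read at 380/460 nm. Triplicates; mean ± S.D.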

Cathepsin B = Cathepsin B (Homo sapiens, UniProt P07858); assay: Inhibition of cathepsin B (unknown origin) using substrate-3 as substrate by fluorescence assay
How it was run: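 Human liver cathepsin B is activated in 0.25 mM MES containing 10 mM DTE. The reaction starts when it is added at 0.7 nM to 100 μM Z-Arg-AMC with inhibitor at various concentrations in 0.25 mM MES, pH 5.0. Fluorescence is followed at 380/460 nm. Triplicates; mean ± S.D.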

[3] = target: T1, Calpain-1 catalytic subunit (Homo sapiens, UniProt P07384); assay: Inhibition of calpain-1 (unknown origin) using Suc-LY-AMC as substrate by fluorescence assay
T1 sequence (P07384 whole entry): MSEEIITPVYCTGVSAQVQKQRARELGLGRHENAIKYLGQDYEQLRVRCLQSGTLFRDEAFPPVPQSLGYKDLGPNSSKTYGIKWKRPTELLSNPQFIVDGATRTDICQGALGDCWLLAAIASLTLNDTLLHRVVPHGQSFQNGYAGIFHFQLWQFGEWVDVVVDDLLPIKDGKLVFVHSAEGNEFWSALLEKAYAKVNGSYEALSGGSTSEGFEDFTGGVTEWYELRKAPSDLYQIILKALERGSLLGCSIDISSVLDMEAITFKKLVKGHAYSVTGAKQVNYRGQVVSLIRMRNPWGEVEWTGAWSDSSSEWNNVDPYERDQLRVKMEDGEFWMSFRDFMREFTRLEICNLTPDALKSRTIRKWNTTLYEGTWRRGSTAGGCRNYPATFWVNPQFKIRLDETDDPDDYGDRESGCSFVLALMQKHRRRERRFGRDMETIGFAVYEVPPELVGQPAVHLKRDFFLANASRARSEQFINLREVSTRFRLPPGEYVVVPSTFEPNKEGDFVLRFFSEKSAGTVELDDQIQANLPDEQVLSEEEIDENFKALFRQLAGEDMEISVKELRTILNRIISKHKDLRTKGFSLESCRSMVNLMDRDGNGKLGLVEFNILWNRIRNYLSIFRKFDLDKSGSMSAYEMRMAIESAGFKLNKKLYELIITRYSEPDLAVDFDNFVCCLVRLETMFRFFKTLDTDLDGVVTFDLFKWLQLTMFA
How it was run: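 Human erythrocyte calpain 1 at 0.5 μM starts the reaction, added to 100 µM Suc-LY-AMC, 3 mM Ca2+ and inhibitor at various concentrations in 50 µL calpain buffer (10 mM HEPES, 150 mM NaCl, 1 mM EDTA, pH 7.5). Fluorescence is followed at 380/460 nm. Triplicate experiments; mean ± S.D.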

[4] = Selectivity ratio of Ki for cathepsin B (unknown origin) to Ki for rat calpain-2

Row | Structure (SMILES) | Retention time [1] | Ki [2] | Ki (Cathepsin B) | Ki [3] | Retention_time [1] | Ratio Ki [4]
1 | CC(C)C[C@H](NC(=O)[C@H]1O[C@@H]1C(=O)N[C@@H](CO)C(=O)N1CCC[C@H]1C(=O)N1CCC[C@H]1C(=O)N1CCC[C@H]1C(=O)N[C@@H](CO)C(N)=O)C(=O)N[C@@H](Cc1c[nH]c2ccccc12)C(=O)N[C@H](C(N)=O)[C@@H](C)O (X5-SPPPS-NH2) | 12.5 min | 4.05 µM | 5 µM | 17.1 µM | – | –
2 | CC(C)C[C@H](NC(=O)[C@H]1O[C@@H]1C(=O)N[C@@H](CO)C(=O)N[C@@H](CCC(N)=O)C(=O)N1CCC[C@H]1C(=O)N1CCC[C@H]1C(=O)N[C@@H](CO)C(N)=O)C(=O)N1CCC[C@H]1C(=O)N[C@H](C(N)=O)[C@@H](C)O (X1-SQPPS-NH2) | – | > 100 µM | > 100 µM | > 100 µM | 10.8 min | –
3 | CC(C)C[C@H](NC(=O)[C@@H]1O[C@H]1C(=O)N[C@@H](CO)C(=O)N1CCC[C@H]1C(=O)N1CCC[C@H]1C(=O)N1CCC[C@H]1C(=O)N[C@@H](CO)C(N)=O)C(=O)N[C@@H](CO)C(=O)N[C@H](C(N)=O)[C@@H](C)O (X10-SPPPS-NH2) | – | – | – | 30.8 µM | 10.2 min | –
4 | CC(C)C[C@H](NC(=O)[C@H]1O[C@@H]1C(=O)N[C@@H](CCCNC(=N)N)C(=O)N1CCC[C@H]1C(=O)N1CCC[C@H]1C(=O)N1CCC[C@H]1C(=O)N[C@@H](CO)C(N)=O)C(=O)N1CCC[C@H]1C(=O)N[C@H](C(N)=O)[C@@H](C)O (X1-RPPPS-NH2) | – | 17.9 µM | > 50 µM | 23.7 µM | 11.1 min | –
5 | CC(C)C[C@H](NC(=O)[C@H]1O[C@@H]1C(=O)N[C@@H](CO)C(=O)N[C@@H](CO)C(=O)N1CCC[C@H]1C(=O)N1CCC[C@H]1C(=O)N[C@@H](CO)C(N)=O)C(=O)N1CCC[C@H]1C(=O)N[C@H](C(N)=O)[C@@H](C)O (X1-SSPPS-NH2) | – | > 100 µM | > 100 µM | > 100 µM | 12 min | –
6 | CC(C)C[C@H](NC(=O)[C@H]1O[C@@H]1C(=O)N[C@@H](CO)C(=O)N1CCC[C@H]1C(=O)N1CCC[C@H]1C(=O)N1CCC[C@H]1C(=O)N[C@@H](CO)C(N)=O)C(=O)N1CCC[C@H]1C(=O)N[C@H](C(N)=O)[C@@H](C)O (X1-SPPPS-NH2) | – | > 50 µM | > 50 µM | 12.5 µM | 12.5 min | –
7 | CC(C)C[C@H](NC(=O)[C@@H]1O[C@H]1C(=O)N[C@@H](CCCNC(=N)N)C(=O)N1CCC[C@H]1C(=O)N1CCC[C@H]1C(=O)N1CCC[C@H]1C(=O)N[C@@H](CO)C(N)=O)C(=O)N1CCC[C@H]1C(=O)N[C@H](C(N)=O)[C@@H](C)O (X2-RPPPS-NH2) | – | > 50 µM | > 100 µM | 26.3 µM | 11.1 min | –
8 | CC(C)[C@H](NC(=O)[C@@H]1O[C@H]1C(=O)N[C@@H](CO)C(=O)N1CCC[C@H]1C(=O)N1CCC[C@H]1C(=O)N1CCC[C@H]1C(=O)N[C@@H](CO)C(N)=O)C(=O)N1CCC[C@H]1C(=O)N[C@H](C(N)=O)[C@@H](C)O (X7-SPPPS-NH2) | – | > 100 µM | > 100 µM | > 50 µM | 10.2 min | –
9 | CC(C)C[C@H](NC(=O)[C@H]1O[C@@H]1C(=O)N[C@H](C(=O)N1CCC[C@H]1C(=O)N1CCC[C@H]1C(=O)N1CCC[C@H]1C(=O)N[C@@H](CO)C(N)=O)[C@@H](C)O)C(=O)N1CCC[C@H]1C(=O)N[C@H](C(N)=O)[C@@H](C)O (X1-TPPPS-NH2) | – | > 50 µM | 12.1 µM | 8.38 µM | 11 min | –
10 | C[C@@H](O)[C@H](NC(=O)[C@@H]1CCCN1C(=O)[C@@H](NC(=O)[C@H]1O[C@@H]1C(=O)N[C@@H](CO)C(=O)N1CCC[C@H]1C(=O)N1CCC[C@H]1C(=O)N1CCC[C@H]1C(=O)N[C@@H](CO)C(N)=O)[C@@H](C)O)C(N)=O (X3-SPPPS-NH2) | – | > 100 µM | > 100 µM | > 100 µM | 9.7 min | –
11 | CC(C)[C@H](NC(=O)[C@H]1O[C@@H]1C(=O)N[C@@H](CO)C(=O)N1CCC[C@H]1C(=O)N1CCC[C@H]1C(=O)N1CCC[C@H]1C(=O)N[C@@H](CO)C(N)=O)C(=O)N1CCC[C@H]1C(=O)N[C@H](C(N)=O)[C@@H](C)O (X8-SPPPS-NH2) | – | 29.2 µM | > 100 µM | > 50 µM | 10.7 min | –
12 | CC(C)C[C@H](NC(=O)[C@@H]1O[C@H]1C(=O)N[C@@H](CO)C(=O)N[C@@H](CCC(N)=O)C(=O)N1CCC[C@H]1C(=O)N1CCC[C@H]1C(=O)N[C@@H](CO)C(N)=O)C(=O)N1CCC[C@H]1C(=O)N[C@H](C(N)=O)[C@@H](C)O (X2-SQPPS-NH2) | – | > 100 µM | > 100 µM | > 100 µM | 10.7 min | –
13 | CC(C)C[C@H](NC(=O)[C@@H]1O[C@H]1C(=O)N[C@@H](CO)C(=O)N[C@@H](CO)C(=O)N1CCC[C@H]1C(=O)N1CCC[C@H]1C(=O)N[C@@H](CO)C(N)=O)C(=O)N1CCC[C@H]1C(=O)N[C@H](C(N)=O)[C@@H](C)O (X2-SSPPS-NH2) | – | > 100 µM | > 100 µM | > 100 µM | 11.9 min | –
14 | CC(C)C[C@H](NC(=O)[C@@H]1O[C@H]1C(=O)N[C@H](C(=O)N1CCC[C@H]1C(=O)N1CCC[C@H]1C(=O)N1CCC[C@H]1C(=O)N[C@@H](CO)C(N)=O)[C@@H](C)O)C(=O)N1CCC[C@H]1C(=O)N[C@H](C(N)=O)[C@@H](C)O (X2-TPPPS-NH2) | – | 4.24 µM | > 50 µM | > 50 µM | 12.3 min | 11.8
15 | CC(C)C[C@H](NC(=O)[C@@H]1O[C@H]1C(=O)N[C@@H](CO)C(=O)N1CCC[C@H]1C(=O)N1CCC[C@H]1C(=O)N1CCC[C@H]1C(=O)N[C@@H](CO)C(N)=O)C(=O)N[C@@H](Cc1c[nH]c2ccccc12)C(=O)N[C@H](C(N)=O)[C@@H](C)O (X4-SPPPS-NH2) | – | 21.4 µM | 4.45 µM | 3.7 µM | 13.2 min | –
16 | C[C@@H](O)[C@H](NC(=O)[C@@H]1CCCN1C(=O)[C@@H](NC(=O)[C@@H]1O[C@H]1C(=O)N[C@@H](CO)C(=O)N1CCC[C@H]1C(=O)N1CCC[C@H]1C(=O)N1CCC[C@H]1C(=O)N[C@@H](CO)C(N)=O)[C@@H](C)O)C(N)=O (X9-SPPPS-NH2) | – | – | – | > 100 µM | 9.1 min | –
17 | CC(C)C[C@H](NC(=O)[C@H]1O[C@@H]1C(=O)N[C@@H](CO)C(=O)N1CCC[C@H]1C(=O)N1CCC[C@H]1C(=O)N1CCC[C@H]1C(=O)N[C@@H](CO)C(N)=O)C(=O)N[C@@H](CO)C(=O)N[C@H](C(N)=O)[C@@H](C)O (X6-SPPPS-NH2) | – | 14.3 µM | > 50 µM | 21.9 µM | 10.3 min | –
18 | CC(C)C[C@H](NC(=O)[C@@H]1O[C@H]1C(=O)N[C@@H](CO)C(=O)N1CCC[C@H]1C(=O)N1CCC[C@H]1C(=O)N1CCC[C@H]1C(=O)N[C@@H](CO)C(N)=O)C(=O)N1CCC[C@H]1C(=O)N[C@H](C(N)=O)[C@@H](C)O (X2-SPPPS-NH2) | – | > 50 µM | > 50 µM | > 100 µM | 10.9 min | –
